According to ChEMBL document CHEMBL1137516, “A novel class of potent NF-kappaB signaling inhibitors” (Bioorg Med Chem Lett, 2007):

Legend:
[1] = Inhibition of NF-kappaB in A549 cells after 5 hrs by reporter gene assay; assay type: cell-based; settings: Homo sapiens, A549, 5 h
In short: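 A549 cells stably transfected with a pNF-κB-SEAP reporter were plated at 2 · 10^4/well and left to attach overnight. They were pre-incubated 5 h with compound at 100, 30, 10, 3, 1, 0.3, 0.1 and 0 µM, then stimulated with 10 ng/ml TNF-α for 22 h. Supernatant SEAP was read by chemiluminescence, viability by CellTiter-Blue, with four replicates per concentration.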

PBMC = experiment: Antiproliferative activity against human PBMC; assay type: functional, cell-based
In short: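 Human peripheral blood mononuclear cells were stimulated with phytohemagglutinin, so the proliferation read-out reflects mainly T-cells.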

[2] = Inhibition of chymotrypsin like activity of human 20S proteasome
In short: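 20S proteasome (1.3 µg) was pre-incubated 10 min at room temperature in 25 mM HEPES pH 7.5, 0.5 mM EDTA, 0.033% SDS, then added to compound in DMSO and Suc-LLVY-AMC substrate (75 µM in the substrate solution). Fluorescence (ex 360/em 465 nm) was followed 20 min at 30 °C as RFU/min. Eight inhibitor concentrations were run in triplicate, and IC50 came from a four-parameter logistic fit.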

A549 = experiment: Inhibition of NF-kappaB in A549 cells at 20 uM after 5 hrs by reporter gene assay; assay type: cell-based; settings: Homo sapiens

Structure (SMILES) | EC50 [1] [nM] | other results
O=C(c1csc(C2CCN(S(=O)(=O)c3ccc(F)cc3Cl)CC2)n1)N1CCN(c2cccc(C(F)(F)F)c2)CC1 | 20000 | –
COc1nc(OC)nc(N2CCC(c3nc(C(=O)N4CCN(c5cccc(C(F)(F)F)c5)CC4)cs3)CC2)n1 | 4700 | IC50 (PBMC): 15000 nM
N#Cc1ccc(CN2CCC(c3nc(C(=O)N4CCN(c5cccc(C(F)(F)F)c5)CC4)cs3)CC2)cc1 | 8500 | –
Cc1cc2nccc(N3CCC(c4nc(C(=O)Nc5nc6cc(C(=O)c7ccccc7)ccc6[nH]5)cs4)CC3)n2n1 | 100 | –
COC(=O)c1nc2nccc(N3CCC(c4nc(C(=O)Nc5nc6cc(C(=O)c7ccccc7)ccc6[nH]5)cs4)CC3)n2n1 | 500 | IC50 (PBMC): 2500 nM
COc1nc(OC)nc(N2CCC(c3nc(C(=O)Nc4nc5cc(C(=O)c6ccccc6)ccc5[nH]4)cs3)CC2)n1 | 800 | –
Cc1cc2nnc(C(=O)N3CCC(c4nc(C(=O)Nc5nc6cc(C(=O)c7ccccc7)ccc6[nH]5)cs4)CC3)c(C)n2n1 | 900 | –
O=C(c1csc(C2CCN(S(=O)(=O)c3cccs3)CC2)n1)N1CCN(c2cccc(C(F)(F)F)c2)CC1 | 20000 | –
O=C(Nc1cccc(F)c1)N1CCC(c2nc(C(=O)N3CCN(c4cccc(C(F)(F)F)c4)CC3)cs2)CC1 | 3400 | –
O=C(c1ccccc1)c1ccc2[nH]c(NC(=O)c3csc(C4CCN(c5cc(C(F)(F)F)ncn5)CC4)n3)nc2c1 | 500 | –
O=C(c1csc(C2CCN(c3ccc(C(F)(F)F)cc3)CC2)n1)N1CCN(c2cccc(C(F)(F)F)c2)CC1 | 20000 | IC50 [2]: 480 nM
COc1cc(N2CCC(c3nc(C(=O)Nc4nc5cc(C(=O)c6ccccc6)ccc5[nH]4)cs3)CC2)nc(OC)n1 | 300 | IC50 [2]: > 3000 nM
Cc1cc2nnc(C(=O)N3CCC(c4nc(C(=O)NC5CCN(Cc6ccccc6)C5)cs4)CC3)c(C)n2n1 (stereo not given) | – | IC50 (PBMC): 37000 nM; IC50 [2]: 580 nM; inhibition (A549): 30%
O=C(c1ccccc1)c1ccc2[nH]c(NC(=O)c3csc(C4CCN(C(=O)c5ccccc5OC(F)(F)F)CC4)n3)nc2c1 | 800 | –

Now from value to compound, other results behind:

EC50 [1] [nM] | Structure (SMILES) | other results
300 | O=C(c1ccccc1)c1ccc2[nH]c(NC(=O)c3csc(C4CCN(c5ccncc5[N+](=O)[O-])CC4)n3)nc2c1 | –
300 | O=C(c1ccccc1)c1ccc2[nH]c(NC(=O)c3csc(C4CCN(c5ncnc6nc[nH]c56)CC4)n3)nc2c1 | –
7200 | COc1cccc(NC(=O)N2CCC(c3nc(C(=O)N4CCN(c5cccc(C(F)(F)F)c5)CC4)cs3)CC2)c1 | –
100 | O=C(c1ccccc1)c1ccc2[nH]c(NC(=O)c3csc(C4CCN(c5ccnc6ncnn56)CC4)n3)nc2c1 | IC50 (PBMC): 3600 nM
300 | Cc1cc2nc(NC(=O)c3csc(C4CCN(c5ncnc6ccsc56)CC4)n3)[nH]c2cc1C | –
400 | COc1nc(OC)nc(N2CCC(c3nc(C(=O)Nc4nc5cc(C(=O)c6ccsc6)ccc5[nH]4)cs3)CC2)n1 | –
> 20000 | Cc1cc2nnc(C(=O)N3CCC(c4nc(C(=O)N5CCN(c6cccc(C(F)(F)F)c6)CC5)cs4)CC3)c(C)n2n1 | –
3000 | Cc1cc2nc(NC(=O)c3csc(C4CCN(C(=O)c5ccccc5OC(F)(F)F)CC4)n3)[nH]c2cc1C | –
300 | COc1cc2ncnc(N3CCC(c4nc(C(=O)Nc5nc6cc(C(=O)c7ccccc7)ccc6[nH]5)cs4)CC3)c2cc1OC | –
5000 | COc1cc(N2CCC(c3nc(C(=O)N4CCN(c5cccc(C(F)(F)F)c5)CC4)cs3)CC2)nc(OC)n1 | –
200 | O=C(c1ccccc1)c1ccc2[nH]c(NC(=O)c3csc(C4CCN(c5ncnc6ccsc56)CC4)n3)nc2c1 | IC50 (PBMC): 2200 nM
300 | N#Cc1ccc(CN2CCC(c3nc(C(=O)Nc4nc5cc(C(=O)c6ccccc6)ccc5[nH]4)cs3)CC2)cc1 | –
500 | O=C(c1ccsc1)c1ccc2[nH]c(NC(=O)c3csc(C4CCN(c5ncnc6ccsc56)CC4)n3)nc2c1 | –
